Here are results for 6 compounds from ChEMBL document CHEMBL1129428 (J Med Chem, 1996).

A word on the ED50: it is the midpoint of the dose-response relation. In general, TD50 refers to the dose at which the toxic effect under study appears in half of the subjects.

Series [1] concerns Rattus norvegicus. Description: Compound was tested for anticonvulsant activity after Oral Administration into Rats by using MES screen test after 4h,dose 30 mg/kg; number of rats out of four which were protected. It counts as functional. The gist of the method: (§1)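 Rats received the compound orally. […] Rats were tested in the MES screen at 0.25, 0.5, 1, 2 and 4 h. Each value is the number of rats protected out of 4. The test followed NINDS procedures.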

For series [2], the system named is Mus musculus. The series can be described thus: Anticonvulsant activity after intraperitoneal injection into mice measured in a maximal electroshock scree (MES) screen. It counts as functional. Background: In the maximal electroshock model the usual endpoint is tonic extension of the hind limbs.
The test system of series [3] is Mus musculus. The series can be described thus: Compound was tested for toxicity after intraperitoneal injection into mice by using toxicity screen test after 4 hr. It is filed as organism-based. To be noted: in vivo, ip. The gist of the method:
(§2)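 Mice injected intraperitoneally at 30, 100 and 300 mg/kg and examined 0.5 and 4 h afterwards. Each entry is the minimum dose giving activity (MES protection, scPTZ protection, or rotorod failure for neurotoxicity) in half or more of the mice. Activity is called absent if nothing occurs at 300 mg/kg.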

Series [4] relates to Rattus norvegicus. Description: Compound was tested for anticonvulsant activity after Oral Administration into Rats by using MES screen test after 0.25h,dose 30 mg/kg; No activity was demonstarted. It counts as functional, organism-based. Also on record: dose 30 mg/kg. The gist of the method: as §1
The test system of series [5] is Mus musculus. The series can be described thus: Toxicity after intraperitoneal injection into mice by using toxicity screen test after 0.5 hr. It is filed as organism-based. To be noted: in vivo, ip. In a few lines: as §2
Series [6] has as its system Rattus norvegicus. Description: Compound was tested for anticonvulsant activity after Oral Administration into Rats by using MES screen test after 1h,dose 30 mg/kg; number of rats out of four which were protected. It counts as functional. The gist of the method:
as §1

Series [7] relates to Mus musculus. Description: Anticonvulsant activity after intraperitoneal injection into mice by using MES screen test after 0.5 hr. It is filed as functional.
For series [8], the system named is Rattus norvegicus. The series can be described thus: Compound was tested for anticonvulsant activity after Oral Administration into Rats by using MES screen test after 2h,dose 30 mg/kg; number of rats out of four which were protected. It counts as functional. The gist of the method:
as §1

The subject of series [9] is Rattus norvegicus. The series can be described thus: Compound was tested for anticonvulsant activity after Oral Administration into Rats by using MES screen test after 0.5h,dose 30 mg/kg; No activity was demonstarted. It is filed as functional, organism-based. Also on record: dose 30 mg/kg. The gist of the method:
as §1

Series [10] concerns Mus musculus. Description: Anticonvulsant activity after intraperitoneal injection into mice by using scPTZ screen test after 4 hr. It is filed as functional.
Series [11] relates to Rattus norvegicus. Description: Compound was tested for anticonvulsant activity after Oral Administration into Rats by using MES screen test after 4h,dose 12.5 mg/kg; number of rats out of four which were protected. It counts as functional. In a few lines:
as §1

The subject of series [12] is Rattus norvegicus. Description: Compound was tested for anticonvulsant activity after Oral Administration into Rats by using MES screen test after 0.25h,dose 12.5 mg/kg; No activity was demonstarted. It is filed as functional, organism-based. Also on record: dose 12.5 mg/kg. In a few lines: as §1
For series [13], the system named is Rattus norvegicus. The series can be described thus: Compound was tested for anticonvulsant activity after Oral Administration into Rats by using MES screen test after 2h,dose 12.5 mg/kg; number of rats out of four which were protected. It counts as functional. In a few lines:
as §1

For series [14], the system named is Rattus norvegicus. Description: Anticonvulsant activity after oral administration into rats. Also on record: concentration or dose not given beside the values. It counts as functional.
Series [15] has as its system Rattus norvegicus. The series can be described thus: Compound was tested for anticonvulsant activity after Oral Administration into Rats by using MES screen test after 1h,dose 12.5 mg/kg; number of rats out of four which were protected. It is filed as functional. The gist of the method: as §1
The test system of series [16] is Mus musculus. The series can be described thus: Compound was tested for anticonvulsant activity after intraperitoneal injection into mice by using MES screen test after 2 hr. It counts as functional. To be noted: ip. In a few lines:
(§3)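 Quantitative intraperitoneal mouse testing in the MES, scPTZ or rotorod neurotoxicity screens at the peak time given for each compound (0.25–2 h). ED50 or TD50 reported in mg/kg with 95% CI and slope (SE).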

Series [17] in a line: Compound was tested for toxicity after intraperitoneal injection into mice by using neurotoxicity screen test after 2 hr. To be noted: mouse, in vivo, ip. It counts as organism-based. In a few lines: as §3
Series [18] in a line: Protection index = TD50/ED50 (MES). To be noted: mouse, in vivo; read-out: PI.
Series [19] concerns Mus musculus. Description: Compound was tested for anticonvulsant activity after intraperitoneal injection into mice by using scPTZ screen test after 2 hr. It is filed as functional. To be noted: ip. The gist of the method: as §3
Series [20] has as its system Mus musculus. Description: Anticonvulsant activity after intraperitoneal injection into mice by using scPTZ screen after 0.5 hr. It is filed as functional.
Series [21] is described as follows: Compound was tested for toxicity after oral administration in rat by using neurotoxicity screen test after 0.25-24 hr. It is filed as organism-based. To be noted: in vivo. The gist of the method: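 Rat neurotoxicity after oral dosing, observed at 0.25, 0.5, 1, 2, 4, 6, 8 and 24 h (8 h omitted for one compound).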
Series [22] concerns Rattus norvegicus. Description: Compound was tested for anticonvulsant activity after Oral Administration into rat by using MES screen test after 4 hr. It is filed as functional. In a few lines: (§4)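 Rats dosed orally, typically at 50 mg/kg first, then mostly 12.5 mg/kg (some compounds at 30 mg/kg), and tested by maximal electroshock. Four rats per compound, scored at 0.25, 0.5, 1, 2 and 4 h as the number of rats protected out of 4.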

For series [23], the system named is Rattus norvegicus. The series can be described thus: Compound was tested for anticonvulsant activity after Oral Administration into Rats by using MES screen test after 0.25h,dose 12.5 mg/kg; number of rats out of four which were protected. It is filed as functional. In a few lines:
as §1

Series [24] is described as follows: Compound was tested for toxicity after intraperitoneal injection into mice by using neurotoxicity screen test after 4 hr. It is filed as organism-based. To be noted: mouse, in vivo, ip. In a few lines: as §2
For series [25], the system named is Mus musculus. Description: Compound was tested for anticonvulsant activity after intraperitoneal injection into mice by using scPTZ screen test after 1 hr. It counts as functional. To be noted: ip. In a few lines: as §3
In series [26] the test system is Mus musculus. Description: Compound was tested for anticonvulsant activity after intraperitoneal injection into mice by using MES screen test after 1 hr. It counts as functional. To be noted: ip. In a few lines: as §3
Series [27] has as its system Rattus norvegicus. The series can be described thus: Compound was tested for anticonvulsant activity after Oral Administration into rat by using MES screen test after 2 hr. It is filed as functional. The gist of the method:
as §4

A short description of series [28]: Protection index = TD50/ED50. It is filed as ADME. To be noted: read-out: PI.
Series [29] relates to Rattus norvegicus. Description: Compound was tested for anticonvulsant activity after Oral Administration into Rats by using MES screen test after 4h,dose 12.50 mg/kg; number of rats out of four which were protected. It is filed as functional. To be noted: dose 12.5 mg/kg. The gist of the method: as §1
In series [30] the test system is Rattus norvegicus. The series can be described thus: Compound was tested for anticonvulsant activity after Oral Administration into Rats by using MES screen test after 0.5h,dose 12.5 mg/kg; No activity was demonstarted. It is filed as functional, organism-based. Also on record: dose 12.5 mg/kg. In a few lines:
as §1

Series [31] concerns Rattus norvegicus. The series can be described thus: Compound was tested for anticonvulsant activity after Oral Administration into Rats by using MES screen test after 2h,dose 12.5 mg/kg; No activity was demonstarted. It is filed as functional, organism-based. Also on record: dose 12.5 mg/kg. In a few lines:
as §1

`CC/C(=N/NC(N)=O)c1ccc(Sc2ccc(F)cc2)cc1`: the Activity in series [1] is 3; in [4] it was “No activity”; in [6], 2; in [8], 3; in [9], “No activity”. Further, the Dose was found to be 100 mg/kg in series [2], 100 mg/kg in series [3], 100 mg/kg in [5] and 30 mg/kg in series [7].

On to `NC(=O)N/N=C/c1ccc(Sc2ccc(Br)cc2)cc1`, for which the Dose is 300 mg/kg in [10], 30 mg/kg in [2], 300 mg/kg in series [3] and 100 mg/kg in [7]. For the same compound, the Activity in series [11] is 4; in [12], “No activity”; in series [13], 4; in series [14] it was 1; in series [15] it was 3. The ED50 in series [16] was 24.4 mg/kg; in series [19], above 200 mg/kg. In addition, the TD50 at 2 h in [17] was 123 mg/kg. Moreover, in series [18], the selectivity ratio was determined as 5.03.

Take `NC(=O)N/N=C\c1ccccc1Oc1ccc(F)cc1`: the Activity in [1] is 1; in [4] it was “No activity”; in [6], 1; in series [8] it was 2; in series [9], “No activity”.

Consider `C/C(=N/NC(N)=O)c1ccc(Oc2ccc(Br)cc2)cc1`, for which the Activity in [11] is reported as 4; in series [13], 4; in series [14], 3; in [15], 4; in [23], 1. For the same compound, the Dose in series [20] amounted to 300 mg/kg; in series [2], 30 mg/kg; in series [3] it was 100 mg/kg; in [5], 300 mg/kg; in series [7] it was 30 mg/kg. In addition, the ED50 in series [16] is 12.5 mg/kg; in series [22] it was 1.52 mg/kg; in series [19] it was above 110 mg/kg. The TD50 in [21] is above 500 mg/kg. Also, the TD50 at 2 h in [17] was determined as 104 mg/kg.

Consider `CCCc1ccc(Oc2ccc(/C=N/NC(N)=O)cc2)cc1`, for which the Activity is 2 in [11]; “No activity” in [12]; 4 in series [13]; 1 in series [14]; 2 in series [15]. The Dose came to 300 mg/kg in series [20], 100 mg/kg in series [2], 300 mg/kg in [3] and 100 mg/kg in series [7]. This compound yielded a TD50 at 4 h in series [24] of 243 mg/kg. For the same compound, the ED50 in [25] worked out at 79.6 mg/kg; in [26] it was 11 mg/kg; in series [27], 2.63 mg/kg. In addition, the TD50 in [21] is above 500 mg/kg. For the same compound, the selectivity ratio in [28] amounted to 3.05.

For the compound `Cc1cccc(Oc2ccc(/C=N/NC(N)=O)cc2)c1C`, the Activity result in series [12] was “No activity”; in series [29] it was 1; in series [30] it was “No activity”; in series [15], 1; in series [31], “No activity”. The Dose in series [2] worked out at 100 mg/kg.
